Reference: ChEMBL document CHEMBL5137045, “Discovery of 2-(furan-2-ylmethylene)hydrazine-1-carbothioamide derivatives as novel inhibitors of SARS-CoV-2 main protease” (Eur J Med Chem, 2022)
Activity calls are given as the source filed them. The calls are words filed in the database; no cut-off is given here.

How the values were obtained:
[1] = molecular target: Replicase polyprotein 1ab (Severe acute respiratory syndrome coronavirus 2) (UniProt P0DTD1); assay: Inhibition of SARS CoV-2 main protease at 50 uM using DABCYL-KTSAVLQSGFRKM-E(EDANS)-NH2 as substrate preincubated for 30 mins followed by substrate addition and measured after 20 mins relative to control; details: time 50.0 min
Summary of the method: (§1)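 FRET protease assay in 40 mM PBS, 100 mM NaCl, 1 mM EDTA, 0.1% Triton, pH 7.3. M^pro (0.5 μM) was preincubated with inhibitor 30 min at room temperature, then 20 μM substrate was added. Cleavage fluorescence (ex 360/em 460 nm) was read for 20 min. This covers preliminary screening and IC50; IC50 from Hill1 fit.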

[2] = molecular target: T1, Replicase polyprotein 1ab (Severe acute respiratory syndrome coronavirus 2, UniProt P0DTD1); assay: Inhibition of SARS CoV-2 main protease using DABCYL-KTSAVLQSGFRKM-E(EDANS)-NH2 as substrate preincubated for 30 mins followed by substrate addition and measured after 20 mins
[3] = (§2) Cytotoxicity against African green monkey Vero cells assessed as reduction in cell viability measured after 48 hrs by MTT assay; type: toxicity, cell-based; details: chlorocebus sabaeus, Vero cells
Summary of the method: (§3)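 MTT viability assay. Vero cells were kept in MEM and MDCK cells in DMEM, each with 10% FBS and 100 U/mL penicillin/streptomycin, humidified, 5% CO2. Cells were seeded, incubated 18 h, then given compound; vehicle served as blank.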

MDCK = assay: Cytotoxicity against MDCK cells assessed as reduction in cell viability incubated for 48 hrs by MTT assay; type: toxicity, cell-based, Canis lupus familiaris; details: dog; summary of the method: as §3
Procathepsin L = Procathepsin L (Homo sapiens, UniProt P07711); assay: Inhibition of human Cathepsin L using Ac-FR-AFC as fluorescent substrate preincubated for 15 mins followed by substrate addition and measured after 30 mins by fluorescent microplate reader analysis
Chain of Procathepsin L (P07711 whole entry): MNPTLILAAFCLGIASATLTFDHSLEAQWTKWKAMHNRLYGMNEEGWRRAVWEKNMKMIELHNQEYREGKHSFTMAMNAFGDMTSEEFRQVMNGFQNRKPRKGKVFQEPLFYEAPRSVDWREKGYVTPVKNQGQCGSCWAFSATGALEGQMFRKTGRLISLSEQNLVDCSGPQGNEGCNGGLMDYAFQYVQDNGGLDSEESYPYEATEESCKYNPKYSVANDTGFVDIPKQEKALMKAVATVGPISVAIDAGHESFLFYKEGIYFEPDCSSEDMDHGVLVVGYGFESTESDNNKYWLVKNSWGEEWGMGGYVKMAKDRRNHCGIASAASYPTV

[4] = molecular target: T1, Replicase polyprotein 1ab; assay: Inhibition of SARS CoV-2 main protease using DABCYL-KTSAVLQSGFRKM-E(EDANS)-NH2 as substrate preincubated for 5 mins followed by substrate addition
Summary of the method: (§4)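 Time-dependence: M^pro was preincubated with various inhibitor concentrations for different times at room temperature before fluorogenic substrate addition. Activity was read as in the standard FRET assay.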

[5] = molecular target: Replicase polyprotein 1ab (Severe acute respiratory syndrome coronavirus 2) (UniProt P0DTD1); assay: Non-competitive inhibition of SARS CoV-2 main protease using DABCYL-KTSAVLQSGFRKM-E(EDANS)-NH2 as substrate at varying concentrations preincubated for 3 hrs followed by substrate addition by Lineweaver-burk plot analysis
Summary of the method: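 Kinetics: 0.5 μM M^pro was preincubated 3 h with DMSO or inhibitor, then varying fluorogenic substrate concentrations started the reaction. Three replicates, curve-fitted.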

[6] = molecular target: Replicase polyprotein 1ab (Severe acute respiratory syndrome coronavirus 2) (UniProt P0DTD1); assay: Reversible inhibition of SARS CoV-2 main protease at 100 uM incubated for 180 mins by ultrafiltration assay
Summary of the method: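 Reversibility: 10 μM M^pro was incubated with 100 μM inhibitor for 180 min and split into four portions, each ultrafiltered a different number of times. Each round added an equal volume of assay buffer, 5 min, 4 °C, 12,000 rpm. Retained protease was diluted to 0.5 μM and assayed for activity; three replicates averaged.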

[7] = molecular target: Replicase polyprotein 1ab (Severe acute respiratory syndrome coronavirus 2) (UniProt P0DTD1); assay: Covalent binding affinity to SARS CoV-2 main protease at 15 uM incubated for 3 hrs by Quadrupole-TOF LC-MS/MS analysis
Summary of the method: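 Protease (2 μM) was co-incubated with 15 μM inhibitor on ice for 3 h. The complex was run on Q-TOF LC-MS/MS, and raw mass signal was deconvoluted to give total protein mass.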

Vero = assay: as §2; type: toxicity, cell-based; details: chlorocebus sabaeus, vero, 48 h; summary of the method: as §3
[8] = molecular target: T1, Replicase polyprotein 1ab; assay: Inhibition of SARS CoV-2 main protease using DABCYL-KTSAVLQSGFRKM-E(EDANS)-NH2 as substrate preincubated for 180 mins followed by substrate addition; summary of the method: as §4
[9] = molecular target: T1, Replicase polyprotein 1ab; assay: Inhibition of SARS CoV-2 main protease using DABCYL-KTSAVLQSGFRKM-E(EDANS)-NH2 as substrate preincubated for 30 mins followed by substrate addition; summary of the method: as §1
[10] = molecular target: T1, Replicase polyprotein 1ab; assay: Binding affinity to SARS-CoV-2 main protease assessed as dissociation constant by SPR analysis
Summary of the method: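 SPR with M^pro immobilised and an empty first flow channel as reference. Compounds were injected for 60 s at 0.2–100 μM for binding (50 μM for screening). Dissociation was followed for 100–200 s at 30 μL/min. […] K_D came from a 1:1 kinetic binding fit.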

NC(=S)N/N=C/c1ccc(-c2ccc3cccnc3c2)o1
inhibition [1]: 92.3% | IC50 [2]: 10.4 µM

NC(=S)N/N=C/c1ccc(-c2ccccc2)o1
inhibition [1]: 100% | IC50 [2]: 4.05 µM

NC(=S)N/N=C/c1ccc(-c2ccc(O)c(C(=O)O)c2)o1
inhibition [1]: 115% | IC50 [2]: 9.09 µM

NC(=S)N/N=C/c1ccc(-c2ccc(F)nc2)o1
inhibition [1]: 97.4% | IC50 [2]: 8.76 µM

NC(=S)N/N=C/c1ccc(-c2ccncc2)o1
inhibition [1]: 95.4% | IC50 [2]: 7.09 µM

Cc1cc(C(=O)O)ccc1-c1ccc(/C=N/NC(N)=S)o1
inhibition [1]: 98.5% | IC50 [2]: 4.69 µM

Cc1cc([N+](=O)[O-])c(-c2ccc(/C=N/NC(=O)c3nonc3N)o2)cc1Cl
inhibition [1]: 70.9% | IC50 [2]: 25 µM

NC(=S)N/N=C/c1ccc(-c2cccc(C(=O)O)c2Cl)o1
inhibition [1]: 84.4% | IC50 [2]: 40.6 µM

NC(=S)N/N=C/c1ccc(-c2ccc(C(=O)O)cc2)s1
inhibition [1]: 95.1% | IC50 [2]: 5.78 µM

N#Cc1cc(-c2ccc(/C=N/NC(N)=S)o2)ccc1O
inhibition [1]: 107% | IC50 [2]: 4.14 µM

NC(=S)N/N=C/c1ccc(-c2cnc3ccccc3c2)o1
inhibition [1]: 88.9% | IC50 [2]: 10.3 µM

Cc1c(NC(=S)N/N=C/c2ccc(-c3ccc([N+](=O)[O-])cc3)o2)c(=O)n(-c2ccccc2)n1C
inhibition [1]: 95% | IC50 [2]: 10.8 µM

NC(=S)N/N=C/c1ccc(Cc2ccccc2)o1
inhibition [1]: 100% | CC50 at 48 h [3]: 100 µM | CC50 (MDCK): > 100 µM | IC50 [2]: 1.55 µM | IC50 (Procathepsin L): 8.09 µM

NC(=S)N/N=C/c1ccc(-c2ccc(C(=O)O)c(O)c2)o1
inhibition [1]: 102% | IC50 [4]: 42.8 µM | inhibition [5]: Active | inhibition [6]: Active | Activity [7]: Active | CC50 (Vero): > 100 µM | IC50 [8]: 0.85 µM | IC50 [9]: 6.18 µM | CC50 (MDCK): > 100 µM | IC50 [2]: 1.57 µM | IC50 (Procathepsin L): 16.3 µM

Cc1cc(-c2ccc(/C=N/NC(=O)Cn3nnnc3N)o2)c([N+](=O)[O-])cc1C
inhibition [1]: 86% | IC50 [2]: 17.5 µM

Nc1nonc1-c1nc2ccccc2n1CC(=O)N/N=C/c1ccc(-c2cccc(C(=O)O)c2)o1
Kd [10]: 27.7 µM | inhibition [1]: 65% | IC50 [2]: 21.3 µM

COc1ccc(-c2ccc(/C=N/NC(N)=S)o2)cc1OC
inhibition [1]: 102% | IC50 [2]: 5.81 µM

NC(=S)N/N=C/c1ccc(-c2ccc(C(=O)O)cc2)o1
inhibition [1]: 89.4% | IC50 [2]: 17.5 µM

NC(=S)N/N=C/c1ccc(-c2cccc(C(=O)O)c2)o1
inhibition [1]: 85.1% | IC50 [2]: 10.9 µM

NC(=S)N/N=C/c1ccc(-c2ccc(S(N)(=O)=O)cc2)o1
inhibition [1]: 98.5% | IC50 [2]: 5.39 µM

NC(=S)N/N=C/c1cc(-c2ccc(C(=O)O)cc2)co1
inhibition [1]: 90.9% | IC50 [2]: 24.6 µM

NC(=S)N/N=C/c1ccc(-c2ccc(Cl)c(C(=O)O)c2)o1
inhibition [1]: 93.6% | IC50 [2]: 25.4 µM

NC(=S)N/N=C/c1ccc(-c2ccc([N+](=O)[O-])cc2)o1
inhibition [1]: 81.1% | IC50 [2]: 9.69 µM

Cc1c(N=C(S)Nc2ccccc2)c(=O)n(-c2ccccc2)n1C
inhibition [1]: < 20%

O=C(O)c1cccc(-c2ccc(/C=c3/sc4nc5ccccc5n4c3=O)o2)c1
inhibition [1]: < 20%

COc1ccc(-c2ccc(/C=N/NC(=O)Cn3c(-c4nonc4N)nc4ccccc43)o2)c([N+](=O)[O-])c1
inhibition [1]: < 20%

Cc1cccc(C)c1OCC(=O)N/N=C/c1ccc([N+](=O)[O-])o1
inhibition [1]: < 20%

Cc1cccc(NC(=O)CN2C(=O)N/C(=C\c3ccc(-c4cccc(C(=O)O)c4)o3)C2=O)c1
inhibition [1]: 24.2%

NC(=S)N/N=C/c1cccc(-c2ccc(C(=O)O)cc2)c1
inhibition [1]: 99.2% | IC50 [2]: 5.44 µM

O=C(O)c1cccc(-c2ccc(/C=N/Nc3nc(N4CCCC4)nc(N4CCCC4)n3)o2)c1
inhibition [1]: < 20%

Nc1nonc1-c1nc2ccccc2n1CC(=O)N/N=C/c1ccc(-c2ccccc2C(=O)O)o1
inhibition [1]: 41.7%

Cc1c(NC(=S)N/N=C/c2ccccc2[N+](=O)[O-])c(=O)n(-c2ccccc2)n1C
inhibition [1]: < 20%

NC(=S)N/N=C/c1ccc(-c2ccc(C(=O)O)cc2F)o1
inhibition [1]: 101% | IC50 [2]: 8.14 µM

O=C(O)c1cccc(-c2ccc(/C=N/n3cnc4sc5c(c4c3=O)CCCC5)o2)c1
inhibition [1]: 30%

O=C(Cn1c2ccccc2c(=O)c2ccccc21)N/N=C/c1ccc(-c2ccccc2)o1
inhibition [1]: 21.3%

O=C(N/N=C/c1ccc(-c2ccc([N+](=O)[O-])cc2)o1)/C(=C\c1ccccc1O)NC(=O)c1ccccc1
inhibition [1]: 38.3%

Cc1c(NC(=S)NC(=O)c2ccc(Cl)cc2)c(=O)n(-c2ccccc2)n1C
inhibition [1]: < 20%

O=C(Cn1c2ccccc2c(=O)c2ccccc21)N/N=C/c1ccc(-c2cccc([N+](=O)[O-])c2)o1
inhibition [1]: 26.8%

NC(=O)N/N=C/c1ccc(-c2ccc([N+](=O)[O-])cc2)o1
inhibition [1]: < 20%

NC(=S)N/N=C/c1ccc(-c2cc(C(=O)O)ccc2Cl)o1
inhibition [1]: 97.2% | IC50 [2]: 10 µM

COCc1cc(C)nc(OCC(=O)N/N=C/c2ccc(-c3cccc(C(=O)O)c3)o2)c1C#N
inhibition [1]: 37.3%

C=C(C)CNC(=S)Nc1c(C)n(C)n(-c2ccccc2)c1=O
inhibition [1]: < 20%

NC(=S)N/N=C/c1ccc(-c2cccc([N+](=O)[O-])c2)o1
inhibition [1]: 81.6% | IC50 [2]: 8.08 µM

Cc1c(NC(=S)N/N=C/c2ccc(-c3ccc(Br)cc3)o2)c(=O)n(-c2ccccc2)n1C
inhibition [1]: 27.7%

O=C(O)c1cc(-c2ccc(/C=N/Nc3nc(Nc4ccccc4)nc(Nc4ccccc4)n3)o2)ccc1O
inhibition [1]: 34.6%

Cc1c(NC(=S)NC(=O)CC(C)C)c(=O)n(-c2ccccc2)n1C
inhibition [1]: < 20%

COCc1cc(C)nc(OCC(=O)N/N=C/c2ccc(-c3ccc(C(=O)O)cc3)o2)c1C#N
inhibition [1]: 36.2%

COc1ccc(/N=C2/S/C(=C\c3ccc(-c4ccc(Cl)c(C(=O)O)c4)o3)C(=O)N2C)cc1
inhibition [1]: 27.1%

Cc1c(NC(=S)NC(=O)c2ccccc2)c(=O)n(-c2ccccc2)n1C
inhibition [1]: < 20%

COCc1c(Br)c(C)nc(OCC(=O)N/N=C/c2ccc(-c3cccc(C(=O)O)c3)o2)c1C#N
inhibition [1]: 32.9%

Cc1cc(-c2ccc(/C=N/NC(=O)Cn3c(-c4nonc4N)nc4ccccc43)o2)ccc1[N+](=O)[O-]
inhibition [1]: 42.9%

CNC(=S)N/N=C/c1ccc(-c2ccc(C(=O)O)cc2)o1
inhibition [1]: 39.5%

O=C(CNc1ccc2ccccc2c1)N/N=C/c1ccc(-c2ccc([N+](=O)[O-])cc2)o1
inhibition [1]: 23%

O=C(Cn1c2ccccc2c(=O)c2ccccc21)N/N=C/c1ccc(-c2ccc([N+](=O)[O-])cc2Cl)o1
inhibition [1]: 24.1%

O=[N+]([O-])c1cccc(-c2ccc(/C=N/NC(=S)NC3CCS(=O)(=O)C3)o2)c1 (stereo unspecified)
inhibition [1]: 30.2%

Cc1cc(-c2ccc(/C=N/NC(=O)Nc3ccccc3)o2)c(C)c([N+](=O)[O-])c1
inhibition [1]: < 20%

NC(=S)N/N=C/c1ccc(-c2ccc(C(=O)O)c(Cl)c2)o1
inhibition [1]: 89% | IC50 [2]: 32.5 µM

COc1cccc(C(=O)NCC(=O)N/N=C/c2ccc([N+](=O)[O-])o2)c1
inhibition [1]: < 20%

O=C(Cn1c2ccccc2c(=O)c2ccccc21)N/N=C/c1ccc(-c2ccc([N+](=O)[O-])cc2)o1
inhibition [1]: 30%

Cc1c(-c2ccc(/C=N/NC(=O)Cn3c(-c4nonc4N)nc4ccccc43)o2)ccc([N+](=O)[O-])c1C
inhibition [1]: < 20%

Cc1c(NC(=S)NC(=O)c2cncc(Br)c2)c(=O)n(-c2ccccc2)n1C
inhibition [1]: < 20%

Nc1nonc1C(=O)N/N=C/c1ccc(-c2cccc([N+](=O)[O-])c2)o1
inhibition [1]: 31.2%

NC(=O)c1ccc(-c2ccc(/C=N/NC(N)=S)o2)cc1
inhibition [1]: 94.2% | IC50 [2]: 4 µM

O=C(COCc1ccccc1Cl)N/N=C/c1ccc(-c2ccc([N+](=O)[O-])cc2)o1
inhibition [1]: 23.3%
